Series [1] is described as follows: Cytotoxicity against African green monkey Vero cells incubated for 48 hrs by MTT assay. It counts as toxicity, cell-based. To be noted: chlorocebus sabaeus. Summed up: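 Uninfected Vero cells exposed to compounds; viability read by MTT assay to estimate cytotoxicity for selectivity assessment.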
Background: Tetrazolium assays rely on reduction of a dye to a coloured formazan, in cell work by metabolically active cells.

Series [2] has as its system Leishmania infantum. The experiment in a line: Antiprotozoal activity against Leishmania infantum MHOM/BR/2002/LPC-RPV promastigotes assessed as growth inhibition at 25 uM incubated for 5 days relative to control. The series is classed as functional. To be noted: 120 h, time 5 day, read-out: GI.
Series [3] relates to Trypanosoma cruzi. The experiment in a line: Antiprotozoal activity against Trypanosoma cruzi Tulahuen strain amastigotes expressing Escherichia coli beta-galactosidase cultured in Vero cells assessed as growth inhibition incubated for 5 days. It counts as functional, organism-based. To be noted: 120 h. Summed up: (§1)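 Vero cells infected with trypomastigotes carrying β-galactosidase; intracellular parasites exposed to compounds, growth inhibition read spectrophotometrically.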

Series [4] has as its system Trypanosoma cruzi. The experiment in a line: Antiprotozoal activity against Trypanosoma cruzi Tulahuen strain amastigotes expressing Escherichia coli beta-galactosidase cultured in Vero cells assessed as growth inhibition at 10 uM incubated for 5 days relative to control. The series is classed as functional. To be noted: 120 h, time 5 day, read-out: GI. In outline: as §1

The test system of series [5] is Trypanosoma cruzi. The experiment in a line: Antiprotozoal activity against Trypanosoma cruzi epimastigotes assessed as growth inhibition at 25 uM incubated for 5 days relative to control. The series is classed as functional. To be noted: 120 h, time 5 day, read-out: GI.
Series [6] deals with Leishmania infantum. The experiment in a line: Antiprotozoal activity against Leishmania infantum MHOM/BR/2002/LPC-RPV promastigotes assessed as growth inhibition at 25 uM incubated for 5 days. It counts as functional, organism-based.

As usually defined, the CC50 is the concentration that lowers cell viability or growth by half. The IC50 is the concentration that gives 50% inhibition. For the molecule `C=C1CC[C@@H]2[C@H](COC(=O)CCc3c[nH]c4ccccc34)[C@H](O)[C@H](O)C[C@@]2(C)[C@@H]1CCc1ccoc1`, the CC50 at 48 h in series [1] was under 10 µM. The inhibition of growth at 25 µM in the series on Leishmania infantum [2] stood at 91.5%; with Trypanosoma cruzi [5], 64.3%. Also, the IC50 in the series on Trypanosoma cruzi [3] stood at 2.26 µM. For the same molecule, the inhibition of growth at 10 µM in the series on Trypanosoma cruzi [4] came to 98.7%.
Regarding `C=C1CC[C@@H]2[C@H](COC(=O)CCCCCCCCCCC)[C@H](OC(=O)CCCCCCCCCCC)[C@H](O)C[C@@]2(C)[C@@H]1CCc1ccoc1`, the inhibition of growth at 25 µM with Leishmania infantum [2] was determined as 2.4%; with Trypanosoma cruzi [5] it was 46.8%. The inhibition of growth at 10 µM in the series on Trypanosoma cruzi [4] is 4.73%.
In turn, `C=C1CC[C@@H]2[C@H](COC(=O)CCCC[C@@H]3CCSS3)[C@H](O)[C@H](O)C[C@@]2(C)[C@@H]1CCc1ccoc1` had a CC50 at 48 h in series [1] of under 10 µM. Moreover, the inhibition of growth at 25 µM in the series on Leishmania infantum [2] turned out to be 47.7%; in the series with Trypanosoma cruzi [5], 58.5%. In addition, the IC50 in the series on Trypanosoma cruzi [3] turned out to be 2.06 µM. In the series with Trypanosoma cruzi [4], the inhibition of growth at 10 µM was found to be 95.2%.
`C=C1CC[C@@H]2[C@H](CO)[C@H](O)[C@H](O)C[C@@]2(C)[C@@H]1CCc1ccoc1` returned a cytotoxic concentration (CC50) at 48 h in series [1] of 85.4 µM. Moreover, the inhibition of growth at 25 µM in the series with Leishmania infantum [2] came out at 0%; in the series with Trypanosoma cruzi [5] it was 24.9%. For the same molecule, the IC50 in the series on Trypanosoma cruzi [3] is over 15 µM. The inhibition of growth at 10 µM in the series on Trypanosoma cruzi [4] stood at 28%.
Regarding `C=C1CC[C@@H]2[C@H](COC(C)=O)[C@H](O)[C@H](O)C[C@@]2(C)[C@@H]1CCc1ccoc1`, the values for the inhibition of growth at 25 µM with Leishmania infantum [2] and in the series with Trypanosoma cruzi [5] were 15.7% and 21.6%, respectively. For the same molecule, the inhibition of growth at 10 µM in the series on Trypanosoma cruzi [4] came out at 22.7%.
In the same order, the values of `C=C1CC[C@@H]2[C@H](COC(=O)CCCCCCCCCCCCCCC)[C@H](O)[C@H](O)C[C@@]2(C)[C@@H]1CCc1ccoc1` are 0%, 24.9% and 2.98%.
`C=C1CC[C@@H]2[C@H](COC(=O)CCCCCCCCCCC)[C@H](O)[C@H](O)C[C@@]2(C)[C@@H]1CCc1ccoc1`: the inhibition of growth at 25 µM worked out at 29.1% in the series on Leishmania infantum [2] and 69.7% in the series on Trypanosoma cruzi [5]. The inhibition of growth at 10 µM in the series on Trypanosoma cruzi [4] was 12.5%.
The corresponding values for `C=C1CC[C@@H]2[C@H](COC(=O)CCCCCCCCCCCCCCC)[C@H](OC(=O)CCCCCCCCCCCCCCC)[C@H](O)C[C@@]2(C)[C@@H]1CCc1ccoc1` are 0%, 31.8% and 2.06%.
Regarding `C=C1CC[C@@H]2[C@H](COC(=O)CCCC)[C@H](O)[C@H](O)C[C@@]2(C)[C@@H]1CCc1ccoc1`, the midpoint of cytotoxicity in series [1], the CC50 at 48 h, lay at 19.3 µM. The inhibition of growth at 25 µM in the series with Leishmania infantum [2] stood at 94.1%; with Trypanosoma cruzi [5] it was 93.5%. Also, in the series with Trypanosoma cruzi [3], the IC50 was found to be 8.5 µM. Besides, the inhibition of growth at 10 µM in the series with Trypanosoma cruzi [4] amounted to 99.1%.
Regarding `C=C1CC[C@@H]2[C@H](COC(=O)CCCCCCC)[C@H](OC(=O)CCCCCCC)[C@H](O)C[C@@]2(C)[C@@H]1CCc1ccoc1`, the inhibition of growth at 25 µM in the series with Leishmania infantum [2] was 16.4%; with Trypanosoma cruzi [5], 27.4%. The inhibition of growth at 10 µM in the series on Trypanosoma cruzi [4] stood at 9.79%.
In turn, `C=C1CC[C@@H]2[C@H](COC(=O)CCCCCCC)[C@H](O)[C@H](O)C[C@@]2(C)[C@@H]1CCc1ccoc1` came in with a CC50 at 48 h in series [1] of 18.1 µM. The inhibition of growth at 25 µM in the series on Leishmania infantum [2] came out at 57.1%; with Trypanosoma cruzi [5], 99.5%. In addition, in the series on Trypanosoma cruzi [3], the IC50 is 7.03 µM. Moreover, in the series on Trypanosoma cruzi [4], the inhibition of growth at 10 µM worked out at 100%.
As to `O=C(Cn1ccnc1[N+](=O)[O-])NCc1ccccc1` [BENZNIDAZOLE], the CC50 at 48 h in series [1] is over 384 µM. The IC50 in the series with Trypanosoma cruzi [3] was found to be 0.94 µM.
For MEGLUMINE ANTIMONATE, in the series with Leishmania infantum [6], the IC50 was found to be 20 µM.

The record behind these values is ChEMBL document CHEMBL5532745, “Enzymatic Synthesis of Austroeupatol Esters with Enhanced Antiprotozoal Activity” (ACS Med Chem Lett, 2024).
